# Test results: ChEMBL document CHEMBL1765051 (J Med Chem, 2011)
# Key:
# [1] = system: Human immunodeficiency virus 1; experiment: Antiviral activity against wild type HIV1 3B infected in human CEM cells assessed as inhibition of syncytia formation; type: functional, organism-based; conditions: Human immunodeficiency virus 1, 3B, CCRF-CEM
# [2] = system: Human immunodeficiency virus 1; experiment: Antiviral activity against HIV1 3B harboring reverse transcriptase K103N mutant infected in human CEM cells assessed as inhibition of syncytia formation; type: functional, organism-based; conditions: Human immunodeficiency virus 1, 3B, CCRF-CEM
# [3] = system: Human immunodeficiency virus 1; experiment: Antiviral activity against HIV1 3B harboring reverse transcriptase V106A mutant infected in human CEM cells assessed as inhibition of syncytia formation; type: functional, organism-based; conditions: Human immunodeficiency virus 1, 3B, CCRF-CEM
# [4] = system: Human immunodeficiency virus 1; experiment: Antiviral activity against HIV1 3B harboring reverse transcriptase N136A/Q/K mutant infected in human CEM cells assessed as inhibition of syncytia formation; type: functional, organism-based; conditions: Human immunodeficiency virus 1, 3B, CCRF-CEM
# [5] = system: Human immunodeficiency virus 1; experiment: Antiviral activity against HIV1 3B harboring reverse transcriptase E138K mutant infected in human CEM cells assessed as inhibition of syncytia formation; type: functional, organism-based; conditions: Human immunodeficiency virus 1, 3B, CCRF-CEM
# [6] = system: Human immunodeficiency virus 1; experiment: Antiviral activity against HIV1 3B harboring reverse transcriptase E138D mutant infected in human CEM cells assessed as inhibition of syncytia formation; type: functional, organism-based; conditions: Human immunodeficiency virus 1, 3B, CCRF-CEM
# [7] = system: Human immunodeficiency virus 1; experiment: Antiviral activity against HIV1 3B harboring reverse transcriptase V179N mutant infected in human CEM cells assessed as inhibition of syncytia formation; type: functional, organism-based; conditions: Human immunodeficiency virus 1, 3B, CCRF-CEM
# [8] = system: Human immunodeficiency virus 1; experiment: Antiviral activity against HIV1 3B harboring reverse transcriptase Y181C mutant infected in human CEM cells assessed as inhibition of syncytia formation; type: functional, organism-based; conditions: Human immunodeficiency virus 1, 3B, CCRF-CEM
# [9] = system: Human immunodeficiency virus 1; experiment: Antiviral activity against HIV1 3B harboring reverse transcriptase Y181I mutant infected in human CEM cells assessed as inhibition of syncytia formation; type: functional, organism-based; conditions: Human immunodeficiency virus 1, 3B, CCRF-CEM
# [10] = system: Human immunodeficiency virus 1; experiment: Antiviral activity against HIV1 3B harboring reverse transcriptase Y188H mutant infected in human CEM cells assessed as inhibition of syncytia formation; type: functional, organism-based; conditions: Human immunodeficiency virus 1, 3B, CCRF-CEM
# [11] = system: Human immunodeficiency virus 1; experiment: Antiviral activity against HIV1 3B harboring reverse transcriptase Y188L mutant infected in human CEM cells assessed as inhibition of syncytia formation; type: functional, organism-based; conditions: Human immunodeficiency virus 1, 3B, CCRF-CEM
# [12] = system: Human immunodeficiency virus 1; experiment: Antiviral activity against HIV1 3B harboring reverse transcriptase G190E mutant infected in human CEM cells assessed as inhibition of syncytia formation; type: functional, organism-based; conditions: Human immunodeficiency virus 1, 3B, CCRF-CEM
# [13] = target: Human immunodeficiency virus type 1 reverse transcriptase (Human immunodeficiency virus 1, UniProt Q72547, K101E); experiment: Inhibition of HIV-1 reverse transcriptase K101E mutant-mediated polymerization reaction after 30 mins
# In short: (§1)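 Recombinant mutant HIV-1 RT started reactions containing 50 mM Tris-HCl pH 7.8, 5 mM DTT, 300 mM glutathione, 0.5 mM EDTA, 150 mM KCl, 5 mM MgCl2, BSA, 0.06% Triton X-100, 2.8 μM [3H]dGTP, 0.1 mM poly(rC)/oligo(dG) and varying compound. Incubated 30 min at 37°C, stopped with yeast RNA/pyrophosphate/TCA, acid-insoluble radioactivity counted; IC50 = 50% polymerization inhibition; mean ± SD, ≥2 independent experiments.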
# [14] = target: Human immunodeficiency virus type 1 reverse transcriptase (Human immunodeficiency virus 1, UniProt Q72547, E138K); experiment: Inhibition of HIV-1 reverse transcriptase E138K mutant-mediated polymerization reaction after 30 mins; in short: as §1
# [15] = Inhibition of HIV-1 reverse transcriptase […] and E138K mutant-mediated polymerization reaction after 30 mins; set-up: species or system Human immunodeficiency virus 1; in short: as §1
# [16] = system: Human immunodeficiency virus 2; experiment: Antiviral activity against wild type HIV2 infected in human CEM cells assessed as inhibition of syncytia formation; type: functional, organism-based; conditions: Human immunodeficiency virus 2, CCRF-CEM
# [17] = system: Human immunodeficiency virus 1; experiment: Ratio of EC50 for HIV1 3B harboring reverse transcriptase L100I mutant to EC50 for wild type HIV1 3B; type: functional
# [18] = system: Human immunodeficiency virus 1; experiment: Ratio of EC50 for HIV1 3B harboring reverse transcriptase K103N mutant to EC50 for wild type HIV1 3B; type: functional
# [19] = system: Human immunodeficiency virus 1; experiment: Ratio of EC50 for HIV1 3B harboring reverse transcriptase V106A mutant to EC50 for wild type HIV1 3B; type: functional
# [20] = system: Human immunodeficiency virus 1; experiment: Ratio of EC50 for HIV1 3B harboring reverse transcriptase N136A/Q/K mutant to EC50 for wild type HIV1 3B; type: functional
# [21] = system: Human immunodeficiency virus 1; experiment: Ratio of EC50 for HIV1 3B harboring reverse transcriptase E138K mutant to EC50 for wild type HIV1 3B; type: functional
# [22] = system: Human immunodeficiency virus 1; experiment: Ratio of EC50 for HIV1 3B harboring reverse transcriptase Y181C mutant to EC50 for wild type HIV1 3B; type: functional
# [23] = system: Human immunodeficiency virus 1; experiment: Ratio of EC50 for HIV1 3B harboring reverse transcriptase Y181I mutant to EC50 for wild type HIV1 3B; type: functional
# [24] = system: Human immunodeficiency virus 1; experiment: Ratio of EC50 for HIV1 3B harboring reverse transcriptase Y188H mutant to EC50 for wild type HIV1 3B; type: functional
# [25] = system: Human immunodeficiency virus 1; experiment: Ratio of EC50 for HIV1 3B harboring reverse transcriptase Y188L mutant to EC50 for wild type HIV1 3B; type: functional
# [26] = system: Human immunodeficiency virus 1; experiment: Ratio of EC50 for HIV1 3B harboring reverse transcriptase G190E mutant to EC50 for wild type HIV1 3B; type: functional
# [27] = system: Human immunodeficiency virus 1; experiment: Antiviral activity against HIV1 3B harboring reverse transcriptase L100I mutant infected in human CEM cells assessed as inhibition of syncytia formation; type: functional, organism-based; conditions: Human immunodeficiency virus 1, 3B, CCRF-CEM
# [28] = system: Human immunodeficiency virus 1; experiment: Antiviral activity against wild type HIV1 infected in human CEM cells assessed as inhibition of syncytia formation; type: functional, organism-based; conditions: Human immunodeficiency virus 1, CCRF-CEM
# [29] = target: Human immunodeficiency virus type 1 reverse transcriptase (Human immunodeficiency virus 1, UniProt Q72547); experiment: Inhibition of wild type HIV-1 reverse transcriptase-mediated polymerization reaction after 30 mins
smiles,measurement,setting,value
Cc1cn([C@@H]2O[C@H](CO[Si](C)(C)C(C)(C)C)[C@@]3(OS(=O)(=O)C=C3N)[C@H]2O[Si](C)(C)C(C)(C)C)c(=O)[nH]c1=O,EC50,[1],0.03 µg/mL
same,EC50,[2],0.23 µg/mL
same,EC50,[3],1.9 µg/mL
same,EC50,[4],> 50 µg/mL
same,EC50,[5],> 3 µg/mL
same,EC50,[6],0.01 µg/mL
same,EC50,[7],0.22 µg/mL
same,EC50,[8],2 µg/mL
same,EC50,[9],> 10 µg/mL
same,EC50,[10],> 3.3 µg/mL
same,EC50,[11],> 10 µg/mL
same,EC50,[12],> 10 µg/mL
same,IC50,[13],≥ 170000 nM
same,IC50,[14],> 170000 nM
same,IC50,[15],> 100 µg/mL
same,EC50,[16],> 20000 nM
same,Ratio EC50,[17],7
same,Ratio EC50,[18],7
same,Ratio EC50,[19],30
same,Ratio EC50,[20],30
same,Ratio EC50,[21],30
same,Ratio EC50,[22],30
same,Ratio EC50,[23],30
same,Ratio EC50,[24],30
same,Ratio EC50,[25],30
same,Ratio EC50,[26],30
same,EC50,[27],0.07 µg/mL
Cc1cn([C@@H]2O[C@H](CO[Si](C)(C)C(C)(C)C)[C@@]3(OS(=O)(=O)C=C3NC(=O)C(N)=O)[C@H]2O[Si](C)(C)C(C)(C)C)c(=O)n(C)c1=O,EC50,[28],28 nM
same,EC50,[16],> 7000 nM
Cc1cn([C@@H]2O[C@H](CO[Si](C)(C)C(C)(C)C)[C@@]3(OS(=O)(=O)C=C3N)[C@H]2O[Si](C)(C)C(C)(C)C)c(=O)[nH]c1=S,EC50,[28],170 nM
same,EC50,[16],> 2000 nM
Cc1cn([C@@H]2O[C@H](CO[Si](C)(C)C(C)(C)C)[C@@]3(OC(=O)N=C3N)[C@H]2O[Si](C)(C)C(C)(C)C)c(=O)n(C)c1=O,EC50,[28],5800 nM
same,EC50,[16],> 35000 nM
Cc1cn([C@@H]2O[C@H](CO[Si](C)(C)C(C)(C)C)[C@]3(C=CS(=O)(=O)O3)[C@H]2O[Si](C)(C)C(C)(C)C)c(=O)n(C)c1=O,IC50,[29],3300 nM
same,EC50,[28],150 nM
same,EC50,[16],> 2000 nM
CC1=CN([C@@H]2O[C@H](CO[Si](C)(C)C(C)(C)C)[C@@]3(OS(=O)(=O)C=C3N)[C@H]2O[Si](C)(C)C(C)(C)C)C(=O)NC1,EC50,[28],100 nM
same,EC50,[16],> 10000 nM
CC(C)(C)[Si](C)(C)OC[C@H]1O[C@@H](n2cnc3c(N)ncnc32)[C@H](O[Si](C)(C)C(C)(C)C)[C@]12OS(=O)(=O)C=C2N,EC50,[28],50 nM
same,EC50,[16],> 10000 nM
Cn1cnc2c(ncn2[C@@H]2O[C@H](CO[Si](C)(C)C(C)(C)C)[C@@]3(OS(=O)(=O)C=C3N)[C@H]2O[Si](C)(C)C(C)(C)C)c1=O,EC50,[28],60 nM
same,EC50,[16],> 150000 nM
CNC(=O)c1cnnn1[C@@H]1O[C@H](CO[Si](C)(C)C(C)(C)C)[C@@]2(OS(=O)(=O)C=C2N)[C@H]1O[Si](C)(C)C(C)(C)C,EC50,[28],80 nM
same,EC50,[16],> 7000 nM
Cc1cn([C@@H]2O[C@H](CO[Si](C)(C)C(C)(C)C)[C@@]3(NS(=O)(=O)N=C3N)[C@H]2O[Si](C)(C)C(C)(C)C)c(=O)n(C)c1=O,EC50,[28],5300 nM
same,EC50,[16],> 7000 nM
Cc1cn([C@@H]2O[C@H](CO[Si](C)(C)C(C)(C)C)[C@@]3(OS(=O)(=O)C=C3N)[C@H]2O[Si](C)(C)C(C)(C)C)c(=O)n(C)c1=O,EC50,[1],0.03 µg/mL
same,EC50,[2],0.23 µg/mL
same,EC50,[3],1.9 µg/mL
same,EC50,[4],> 50 µg/mL
same,EC50,[5],> 3 µg/mL
same,EC50,[6],0.01 µg/mL
same,EC50,[7],0.22 µg/mL
same,EC50,[8],2 µg/mL
same,EC50,[9],> 10 µg/mL
same,EC50,[10],> 3.3 µg/mL
same,EC50,[11],> 10 µg/mL
same,EC50,[12],> 10 µg/mL
same,IC50,[29],2400 nM
same,IC50,[13],> 166000 nM
same,IC50,[14],> 166000 nM
same,IC50,[15],> 100 µg/mL
same,EC50,[28],40 nM
same,EC50,[16],> 250000 nM
same,Ratio EC50,[17],7
same,Ratio EC50,[18],7
same,Ratio EC50,[19],30
same,Ratio EC50,[20],30
same,Ratio EC50,[21],30
same,Ratio EC50,[22],30
same,Ratio EC50,[23],30
same,Ratio EC50,[24],30
same,Ratio EC50,[25],30
same,Ratio EC50,[26],30
same,EC50,[27],0.07 µg/mL
CNC(=O)CCCCn1c(=O)c(C)cn([C@@H]2O[C@H](CO[Si](C)(C)C(C)(C)C)[C@@]3(OS(=O)(=O)C=C3N)[C@H]2O[Si](C)(C)C(C)(C)C)c1=O,EC50,[16],> 10000 nM
Nc1nc2c(ncn2[C@H]2CC[C@@H](COP(=O)(O)OP(=O)(O)OP(=O)(O)O)O2)c(=O)[nH]1 [DIDEOXY GUANOSINE TRIPHOSPHATE],IC50,[29],224 nM
same,IC50,[13],244 nM
same,IC50,[14],224 nM
same,IC50,[15],0.14 µg/mL
